TRPC4 inh: blocks the mouse TRPC4 cation channel | Q9QUQ5 | HEK293 TRPC4beta/mu-opioid, DAMGO-evoked Fluo4 calcium flux; active compounds read low | B-score at 10 µM | hit rate 0.39% among 300,000;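 active = B-score over 3 SD under the library average, no early fluorescence shift, positive overall ratio signal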
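Assay system – HEK293 line stably carrying TRPC4beta and mu-opioid receptor · Doses – single dose · Detection – Fluo4 calcium-dye fluorescence, kinetic read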
TRPC6 inh: mouse TRPC6 channel inhibition | AID 2553 | HEK293-TRPC6, membrane potential dye, ACh-evoked depolarization; active compounds read low | Q61143 | B-score at 10 µM | hit rate 1.1% among 310,000;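 active = B-score under library mean minus 3 SD, initial fluorescence not abnormally high, positive integrated signal ratio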;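 also: B-score derived from integrated fluorescence ratio over the kinetic read; more negative B-score means stronger inhibition of depolarization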
TRPC6 act: activators of mouse TRPC6 channel | HEK293-TRPC6 membrane potential dye fluorescence; active compounds read high | hit rate 0.13% among 310,000 | B-score at 10 µM;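 active = B-score of the integrated fluorescence ratio above library mean plus 3 SD, and starting fluorescence ratio within library mean plus 5 SD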;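 also: higher score means more depolarization so channel activation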
TRPC4 agonist: activators of mouse TRPC4 channel. Q9QUQ5. HEK293 TRPC4beta/mu-opioid, Fluo4 calcium fluorescence; active compounds read high. B-score at 10 µM. hit rate 0.49% among 310,000;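 active = B-score above 5 SD of library B-scores, and initial fluorescence ratio not above library mean plus 5 SD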;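 also: positive B-score marks a calcium rise read as TRPC4 activation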
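System – HEK293 cells stably co-expressing mouse TRPC4beta and mu-opioid receptor · Signal – Fluo4 calcium-sensitive dye fluorescence, kinetic, 1 Hz baseline · Benchmarks – buffer (low) and maximal DAMGO (high) · Read-out – B score of integrated fluorescence ratio per well · Incubation – dye loading 45 min room temperature, 110 s kinetic read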
TRPC4 potent: TRPC4 (mouse) allosteric potentiation; hit rate 0.42% among 310,000; Q9QUQ5; AID 2227; HEK293 TRPC4beta/mu-opioid, DAMGO EC20, Fluo-4 Ca2+ flux; active compounds read high; B-score at 10 µM;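 active = B-score of calcium response area above 5 SD of library B-scores, with initial fluorescence ratio within 5 SD of library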;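 also: B-score of integrated fluorescence ratio over time as area under calcium response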
Starred values were filed as active, the others as inactive; i = inactive. An excerpt weighted towards active compounds, which were near 2.3% of everything screened.

SMILES | TRPC4 inh | TRPC6 inh | TRPC6 act | TRPC4 agonist | TRPC4 potent
Cc1ccc(CN2C3CCCC2CC(NC(=S)NCc2ccccc2)C3)cc1 (stereo not given) | -8* | i | i | i | i
CCCNC(=O)N1[C@H]2CC[C@@H]1C(C(=O)OC)=C(c1ccccc1)C2 | i | i | i | i | i
CCc1ccc(NC(=O)CN2CC(c3ccccc3)CC2=O)cc1 (stereo not given) | i | i | i | i | i
C=CCn1c(O)c(N=Nc2c(C)n(C)n(-c3ccccc3)c2=O)c(=O)[nH]c1=S | i | i | i | 45* | i
Clc1cccc(C2NCCc3[nH]cnc32)c1 (stereo not given) | i | i | i | 50* | i
O=C(c1ccc2c3c(cccc13)CC2)C1CCCN(Cc2ncc[nH]2)C1 (stereo not given) | i | i | i | 46* | i
Clc1ccc(CCNCc2ccncc2)c(Cl)c1 | i | i | i | 50* | i
COc1cccc(C2(O)CCSCC2CN(C)C)c1 (stereo not given) | i | i | i | i | i
CN1CCCC(C(=O)c2ccc(Cl)cc2)C1 (stereo not given) | -9* | i | i | 126* | i
c1ccc2c(N3CCNCC3)cccc2c1 | i | i | i | i | i
c1ccc2oc(N3CCNCC3)nc2c1 | i | i | i | 72* | 44*
CN1CCN(Cc2nc3ccccc3n2C)CC1 | i | i | i | i | 11*
O=C(c1ccc(Cl)cc1)C1CCCN(Cc2ccon2)C1 (stereo not given) | i | i | i | i | i
CCN(CC)P(=O)(/C=C(\Cl)c1ccccc1)/C=C(\Cl)c1ccccc1 | i | i | i | i | 17*
CC(C)COc1ccc(C2(C#N)CC[N+](C)(C)CC2)cc1 | i | i | i | i | i
CCCCn1c(NC(=O)c2ccc(Br)o2)c(C(=O)OCC)c2nc3ccccc3nc21 | i | i | 15.5* | i | i
O=c1[nH]c(=O)n(Cc2ccc(F)cc2)c(O)c1C=NCCCO | -5* | i | i | 57* | i
CSc1ccc(C(=O)C2CCCN(CCCn3cccn3)C2)cc1 (stereo not given) | i | i | i | 83* | i
O=c1[nH]c(=O)n(CCc2ccccc2)c(O)c1C=NC1CC1 | i | i | i | i | 14*
CN(C)C1(CNC(=O)c2ccc(Cl)c(S(=O)(=O)NCc3ccco3)c2)CCCCC1 | i | i | i | 73* | i
N=c1c2c(n(Cc3ccc(Cl)cc3Cl)c3c1CCC3)CCCC2 | i | -5.12* | i | i | i
C/C=C(\C)C(=O)OC1C(C)=C2C(C1OC(=O)CCCCC)C(C)(OC(C)=O)CC(OC(=O)CCC)C1(O)C2OC(=O)C1(C)O (stereo not given) | i | -5.77* | i | 71* | i
CC(C(=O)c1c[nH]c2ccccc12)N1CCSCC1 (stereo not given) | i | i | i | i | i
COc1cc(OC)c(OC)cc1CNC(C)C(O)c1ccccc1 (stereo not given) | i | i | i | i | i
COc1ccc(CC2c3cc(OC)c(OC)cc3CCN2C)cc1OC (stereo not given) | i | i | i | i | i
SMILES | TRPC4 inh | TRPC6 inh | TRPC6 act | TRPC4 agonist | TRPC4 potent
c1ccc(-c2cc(-c3ccccc3)[n+](-c3ccccc3)c(-c3ccccc3)c2)cc1 | i | i | i | i | 18*
Cc1ccccc1C(O)(Cc1ccccc1)C1CN2CCC1CC2 (stereo not given) | i | i | i | 87* | i
N#CC1(c2ccccc2)CCN(C2CC(=O)N(c3ccc4c(c3)OCO4)C2=O)CC1 (stereo not given) | i | i | i | i | i
COc1ccc2c(c1O)C13CCN(C)C(C2)C1CCC(=O)C3 (stereo not given) | i | i | i | 93* | i
CCc1nccc2c1[nH]c1ccccc12 | -6* | i | i | i | i
NCC(CC(=O)O)C1CCCCC1 (stereo not given) | i | i | i | i | i
COCc1ccc(CN2CCCC(C(=O)c3sccc3C)C2)o1 (stereo not given) | i | i | i | i | i
